Measurements as given in ChEMBL document CHEMBL1255376, “Comparative surveillance study of telavancin activity against recently collected gram-positive clinical isolates from across the United States” (2008).

What was measured:
Format in all cases: functional
[1] = system: Staphylococcus aureus; test: Antibacterial activity against methicillin-susceptible Staphylococcus aureus clinical isolate by broth microdilution method
In short: (§1)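 MICs by CLSI broth microdilution in frozen trays pre-loaded with serial dilutions of each agent. Quality-control strains run in parallel: E. faecalis ATCC 29212 and ATCC 51299, S. aureus ATCC 29213, S. pneumoniae ATCC 49619. Comparator susceptibility categories follow CLSI breakpoints. Methicillin resistance in staphylococci assigned from the oxacillin MIC.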

[2] = system: Staphylococcus aureus; test: Antibacterial activity against methicillin-resistant Staphylococcus aureus clinical isolate by broth microdilution method; in short: as §1
[3] = system: Staphylococcus capitis; test: Antibacterial activity against methicillin-susceptible coagulase-negative Staphylococcus capitis clinical isolate by broth microdilution method; in short: as §1
[4] = system: Staphylococcus cohnii; test: Antibacterial activity against methicillin-susceptible coagulase-negative Staphylococcus cohnii clinical isolate by broth microdilution method; in short: as §1
[5] = system: Staphylococcus epidermidis; test: Antibacterial activity against methicillin-susceptible coagulase-negative Staphylococcus epidermidis clinical isolate by broth microdilution method; in short: as §1
[6] = system: Staphylococcus haemolyticus; test: Antibacterial activity against methicillin-susceptible coagulase-negative Staphylococcus haemolyticus clinical isolate by broth microdilution method; in short: as §1
[7] = system: Staphylococcus saprophyticus; test: Antibacterial activity against methicillin-susceptible coagulase-negative Staphylococcus saprophyticus clinical isolate by broth microdilution method; in short: as §1
[8] = system: Mammaliicoccus sciuri; test: Antibacterial activity against methicillin-susceptible coagulase-negative Staphylococcus sciuri clinical isolate by broth microdilution method; in short: as §1
[9] = system: Staphylococcus simulans; test: Antibacterial activity against methicillin-susceptible coagulase-negative Staphylococcus simulans clinical isolate by broth microdilution method; in short: as §1
[10] = system: Staphylococcus warneri; test: Antibacterial activity against methicillin-susceptible coagulase-negative Staphylococcus warneri clinical isolate by broth microdilution method; in short: as §1
[11] = system: Staphylococcus xylosus; test: Antibacterial activity against methicillin-susceptible coagulase-negative Staphylococcus xylosus clinical isolate by broth microdilution method; in short: as §1
[12] = system: Staphylococcus capitis; test: Antibacterial activity against methicillin-resistant coagulase-negative Staphylococcus capitis clinical isolate by broth microdilution method; in short: as §1
[13] = system: Staphylococcus haemolyticus; test: Antibacterial activity against methicillin-resistant coagulase-negative Staphylococcus haemolyticus clinical isolate by broth microdilution method; in short: as §1
[14] = system: Staphylococcus saprophyticus; test: Antibacterial activity against methicillin-resistant coagulase-negative Staphylococcus saprophyticus clinical isolate by broth microdilution method; in short: as §1
[15] = system: Staphylococcus simulans; test: Antibacterial activity against methicillin-resistant coagulase-negative Staphylococcus simulans clinical isolate by broth microdilution method; in short: as §1
[16] = system: Staphylococcus warneri; test: Antibacterial activity against methicillin-resistant coagulase-negative Staphylococcus warneri clinical isolate by broth microdilution method; in short: as §1
[17] = system: Enterococcus faecalis; test: Antibacterial activity against vancomycin-susceptible Enterococcus faecalis clinical isolate by broth microdilution method; in short: as §1
[18] = system: Enterococcus faecalis; test: Antibacterial activity against vancomycin-resistant and teichoplanin-susceptible Enterococcus faecalis clinical isolate by broth microdilution method; in short: as §1
[19] = system: Enterococcus faecium; test: Antibacterial activity against vancomycin-susceptible Enterococcus faecium clinical isolate by broth microdilution method
In short: (§2)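 MIC by CLSI broth microdilution in frozen microtiter trays holding serial dilutions of each agent, prepared from standard laboratory powders. E. faecalis ATCC 29212 and ATCC 51299, S. aureus ATCC 29213 and S. pneumoniae ATCC 49619 run in parallel as quality-control strains. Comparator susceptibility interpreted with CLSI breakpoints.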

[20] = system: Enterococcus faecium; test: Antibacterial activity against vancomycin- and teichoplanin-nonsusceptible Enterococcus faecium clinical isolate by broth microdilution method; in short: as §1
[21] = system: Enterococcus faecium; test: Antibacterial activity against vancomycin-resistant and teichoplanin-susceptible Enterococcus faecium clinical isolate by broth microdilution method; in short: as §1
[22] = system: Streptococcus pyogenes; test: Antibacterial activity against Streptococcus pyogenes clinical isolate by broth microdilution method; in short: as §2
[23] = system: Streptococcus agalactiae; test: Antibacterial activity against Streptococcus agalactiae clinical isolate by broth microdilution method; in short: as §2
[24] = Antibacterial activity against Streptococcus sp. Group C clinical isolate by broth microdilution method; in short: as §2
[25] = system: Streptococcus sp.; test: Antibacterial activity against Streptococcus sp. Group F clinical isolate by broth microdilution method
In short: (§3)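 MIC by CLSI broth microdilution in frozen microtiter trays holding serial dilutions of each agent, prepared from standard laboratory powders. Comparator susceptibility interpreted with CLSI breakpoints.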

[26] = Antibacterial activity against Streptococcus sp. Group G clinical isolate by broth microdilution method; in short: as §2
[27] = system: Streptococcus equinus; test: Antibacterial activity against Streptococcus bovis clinical isolate by broth microdilution method; in short: as §2
[28] = system: Streptococcus constellatus; test: Antibacterial activity against Streptococcus constellatus clinical isolate by broth microdilution method; in short: as §2
[29] = system: Streptococcus intermedius; test: Antibacterial activity against Streptococcus intermedius clinical isolate by broth microdilution method; in short: as §2
[30] = system: Streptococcus mitis; test: Antibacterial activity against Streptococcus mitis clinical isolate by broth microdilution method; in short: as §2
[31] = system: Streptococcus oralis; test: Antibacterial activity against Streptococcus oralis clinical isolate by broth microdilution method; in short: as §2
[32] = system: Streptococcus sanguinis; test: Antibacterial activity against Streptococcus sanguinis clinical isolate by broth microdilution method; in short: as §2
[33] = system: Streptococcus sp.; test: Antibacterial activity against Streptococcus sp. clinical isolate by broth microdilution method; in short: as §3
[34] = system: Streptococcus pneumoniae; test: Antibacterial activity against penicillin intermediate Streptococcus pneumoniae clinical isolate by broth microdilution method; in short: as §1
[35] = system: Staphylococcus; test: Antibacterial activity against daptomycin-nonsusceptible coagulase-negative Staphylococcus isolate 1285835 by broth microdilution method; in short: as §2
[36] = system: Staphylococcus capitis; test: Antibacterial activity against daptomycin-nonsusceptible Staphylococcus capitis isolate 1285355 by broth microdilution method; in short: as §2
[37] = system: Staphylococcus aureus; test: Antibacterial activity against vancomycin-intermediate methicillin-resistant Staphylococcus aureus NRS17 by broth microdilution method
In short: (§4)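 VISA and VRSA strains from the NARSA repository were tested separately from the surveillance isolates. MICs by CLSI broth microdilution in frozen trays with serial dilutions. Quality-control strains run in parallel. Susceptibility categories follow CLSI breakpoints, and methicillin resistance was assigned from the oxacillin MIC.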

[38] = system: Staphylococcus aureus; test: Antibacterial activity against vancomycin-, methicillin-resistant Staphylococcus aureus VRS3 by broth microdilution method; in short: as §4

CCCCCCCCCCNCCN[C@@]1(C)C[C@H](O[C@H]2[C@H](Oc3c4cc5cc3Oc3ccc(cc3Cl)[C@@H](O)[C@@H](NC(=O)[C@@H](CC(C)C)NC)C(=O)N[C@@H](CC(N)=O)C(=O)N[C@H]5C(=O)N[C@H]3C(=O)N[C@H](C(=O)N[C@H](C(=O)O)c5cc(O)c(CNCP(=O)(O)O)c(O)c5-c5cc3ccc5O)[C@H](O)c3ccc(c(Cl)c3)O4)O[C@H](CO)[C@@H](O)[C@@H]2O)O[C@@H](C)[C@H]1O [TELAVANCIN]
8 µg/mL: MIC90 [20]
0.06 µg/mL: MIC90 [22] | MIC50 [23] | MIC90 [23] | MIC90 [24] | MIC90 [25] | MIC90 [26]
0.25 µg/mL: MIC50 [1] | MIC50 [2] | MIC90 [2] | MIC50 [3] | MIC50 [4] | MIC50 [5] | MIC50 [6] | MIC50 [7] | MIC50 [8] | MIC50 [9] | MIC50 [10] | MIC50 [11] | MIC50 [12] | MIC50 [13] | MIC50 [14] | MIC50 [15] | MIC50 [16] | MIC [18] | MIC90 [19] | MIC50 [21]
1 µg/mL: MIC90 [17] | MIC [36] | MIC [37]
0.015 µg/mL: MIC50 [34] | MIC90 [34]
2 µg/mL: MIC90 [21]
0.5 µg/mL: MIC90 [1] | MIC90 [3] | MIC90 [4] | MIC90 [5] | MIC90 [6] | MIC90 [7] | MIC90 [8] | MIC90 [9] | MIC90 [10] | MIC90 [11] | MIC90 [12] | MIC90 [13] | MIC90 [14] | MIC90 [15] | MIC90 [16] | MIC50 [17] | MIC [35]
0.12 µg/mL: MIC50 [19] | MIC90 [27] | MIC90 [28] | MIC90 [29] | MIC90 [30] | MIC90 [31] | MIC90 [32] | MIC90 [33]
4 µg/mL: MIC50 [20] | MIC [38]
0.03 µg/mL: MIC50 [22] | MIC [24] | MIC50 [24] | MIC [25] | MIC50 [25] | MIC [26] | MIC50 [26] | MIC50 [27] | MIC50 [28] | MIC50 [29] | MIC50 [30] | MIC50 [31] | MIC50 [32] | MIC50 [33]
